pIC50: −log10 of the molar value. Converted amounts (≈) assume the structure as drawn.
Key:
Plasmodium falciparum [1] = experiment: Antiplasmodial activity against chloroquine-sensitive Plasmodium falciparum 3D7 after 24 hrs by [3H]hypoxanthine incorporation assay; format: functional, organism-based
Procedure, shortened: (§1)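 Antiplasmodial testing was done at the Swiss Tropical and Public Health Institute. Chloroquine, the reference drug, was tested as its diphosphate salt.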

Plasmodium falciparum [2] = experiment: Antiplasmodial activity against chloroquine-resistant Plasmodium falciparum W2 after 24 hrs by [3H]hypoxanthine incorporation assay; format: functional, organism-based; procedure, shortened: as §1
Plasmodium falciparum [3] = experiment: Antiplasmodial activity against chloroquine-resistant Plasmodium falciparum K1 after 24 hrs by [3H]hypoxanthine incorporation assay; format: functional, organism-based; procedure, shortened: as §1
Plasmodium falciparum [4] = experiment: Resistance index, ratio of IC50 for chloroquine-resistant Plasmodium falciparum K1 to IC50 for chloroquine-sensitive Plasmodium falciparum 3D7; format: functional
[5] = Kinetic solubility of the compound in phosphate buffered saline at pH 7.4 after 2 hrs by HPLC analysis; format: physicochemical; conditions: read-out: Kinetic_solubility
[6] = Kinetic solubility of the compound in 0.01 M HCl at pH 2 after 2 hrs by HPLC analysis; format: physicochemical; conditions: read-out: Kinetic_solubility

Structure (SMILES) | pIC50 (Plasmodium falciparum [1]) | pIC50 (Plasmodium falciparum [2]) | pIC50 (Plasmodium falciparum [3]) | Ratio IC50 (Plasmodium falciparum [4]) | solubility kinetic at 2 h [5] [µM] | solubility kinetic at 2 h [6] [µM]
CC(C)(C)n1nnnc1C(NCCNc1ccnc2cc(Cl)ccc12)c1ccccc1 (centres undefined) | 8.30 | 7.16 | 7.42 | 7.6 | 111 (≈ 48.4 µg/mL) | > 200
Cc1ccc(C(NCCNc2ccnc3cc(Cl)ccc23)c2nnn[nH]2)cc1 (centres undefined) | – | – | 4.76 | – | – | –
Clc1ccc2c(NCCNC(c3ccc(Cl)c(Cl)c3)c3nnn[nH]3)ccnc2c1 (centres undefined) | – | – | 5.36 | – | 70.1 (≈ 31.5 µg/mL) | 191 (≈ 85.7 µg/mL)
Clc1ccc(C(NCCNc2ccnc3cc(Cl)ccc23)c2nnn[nH]2)cc1 (centres undefined) | – | – | 5.62 | – | 164 (≈ 67.9 µg/mL) | > 200
Clc1ccc2c(NCCCNC(c3ccccc3)c3nnn[nH]3)ccnc2c1 (centres undefined) | – | – | 4.85 | – | – | –
Clc1ccc2c(NCCCCNC(c3ccccc3)c3nnn[nH]3)ccnc2c1 (centres undefined) | – | – | 5.16 | – | – | –
COc1ccc(C(NCCNc2ccnc3cc(Cl)ccc23)c2nnnn2C(C)(C)C)cc1 (centres undefined) | 5.42 | 7.34 | 6.81 | 0.041 | – | –

— ChEMBL document CHEMBL3098028, “Synthesis and in vitro and in vivo pharmacological evaluation of new 4-aminoquinoline-based compounds” (ACS Med Chem Lett, 2013)
